In article PMC428586 (Reproductive biology and endocrinology : RB&E, 2004):
Values joined by “and” are separate entries in the source; they are usually repeats but may differ in a detail not shown here. Identical values can stand only once. Marks after values point to notes of the source that are not given here.

Legend:
[1] = tested on: hamster oviduct (infundibulum); assay: Oocyte pickup rate assay, hamster oviduct explants in vitro; format: cell-based, golden hamster (Mesocricetus auratus); settings: for Efficacy, Oocyte Pickup Rate: mean percentage of inhibition at the LOAEL
Method in brief: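 Female golden hamsters were primed with 25 IU PMSG on estrous day 1 and 25 IU hCG on day 3, then killed with CO2 about 12 h later. On infundibulum explants, transit time of an oocyte-cumulus complex (OCC) along a fixed path was timed, 6–10 times each in EBSS-H/0.1% BSA control, one test dose (10-13–10-5 M screen; ANOVA), and recovery. The LOAEL was repeated to n = 4 infundibula, and efficacy was taken as mean % inhibition there.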

[2] = tested on: hamster oviduct (infundibulum) cilia; assay: Ciliary beat frequency assay, hamster oviductal explants in vitro; format: cell-based, golden hamster (Mesocricetus auratus); settings: for Efficacy, Ciliary Beat Frequency: mean percentage of inhibition at the LOAEL
[3] = tested on: hamster oviduct infundibular smooth muscle; assay: Infundibular smooth muscle contraction assay, hamster oviduct explants in vitro; format: cell-based, golden hamster (Mesocricetus auratus); settings: for LOAEL, Contraction Rate: lowest observable adverse effect level, hamster infundibulum in EBSS-H with 0.1% BSA, n = 4 infundibula; for Efficacy, Contraction Rate: mean percentage of inhibition at the LOAEL; for LOAEL, infundibular smooth muscle contraction: as stated in the abstract
[4] = tested on: rats; settings: dose-dependent; cited from earlier work
[5] = tested on: female mice; settings: due to effects on adrenal function; cited from earlier work
[6] = tested on: male rats; settings: cited from earlier work
[7] = tested on: chick chorioallantoic membrane (CAM); settings: due to inhibition of DNA synthesis; cited from earlier work
[8] = lowest observable adverse effect level, hamster infundibulum in EBSS-H with 0.1% BSA, n = 4 infundibula
[9] = more inhibitory than pyridine, pyridine data ref 16

Cc1cnc(C)c(C)n1 [2,3,5-trimethylpyrazine]
Efficacy, Oocyte Pickup Rate [1]: 10%
LOAEL, Ciliary Beat Frequency [2, 8]: 10^-9 M
Efficacy, Ciliary Beat Frequency [2]: 18%
LOAEL, Contraction Rate [3]: 10^-9 M
Efficacy, Contraction Rate [3]: 58%

Cc1cnc(C)cn1 [2,5-dimethylpyrazine]
Efficacy, Oocyte Pickup Rate [1]: 10* %
Efficacy, Oocyte Pickup Rate ([1]; listed as 2,5-Dimethylpyrazine): 9.9%
LOAEL, Ciliary Beat Frequency [2, 8]: 10^-8 M
Efficacy, Ciliary Beat Frequency [2]: 34%
LOAEL, Contraction Rate [3]: 10^-9 M
Efficacy, Contraction Rate [3]: 40%
Effect on uterine weight [4]: caused a decrease in uterine weight
Effect on onset of puberty [5]: delayed the onset of puberty

Cc1cncc(C)n1 [2,6-dimethylpyrazine]
LOAEL, oocyte pickup rate [1, 8]: 10^-9 M
Efficacy, Oocyte Pickup Rate [1]: 3.5% and 3** %
LOAEL, Ciliary Beat Frequency [2, 8]: 10^-6 M
Efficacy, Ciliary Beat Frequency [2]: 5** %
LOAEL, Contraction Rate [3]: 10^-7 M
Efficacy, Contraction Rate [3]: 85*** %
Efficacy, Contraction Rate ([3]; listed as 2,6-Dimethylpyrazine): 85%

CCc1cnccn1 [2-ethylpyrazine]
LOAEL, oocyte pickup rate ([1]; as stated in the abstract): 10 picomolar
Efficacy, Oocyte Pickup Rate [1]: 45* %
LOAEL, Ciliary Beat Frequency ([2]; as stated in the abstract): 1 picomolar
Efficacy, Ciliary Beat Frequency [2]: 3** %
LOAEL, infundibular smooth muscle contraction [3]: 1 picomolar
Efficacy, Contraction Rate [3]: 38%
Decrease of LOAEL in the smooth muscle contraction assay relative to pyrazine [3]: 1000 fold

COc1nccnc1C [2-methoxy-3-methylpyrazine]
Efficacy, Oocyte Pickup Rate [1]: 13%
LOAEL, Ciliary Beat Frequency [2, 8]: 10^-9 M
Efficacy, Ciliary Beat Frequency [2]: 18%
Efficacy, Contraction Rate [3]: 17** %
Efficacy, Contraction Rate ([3]; listed as 2-Methoxy-3-methylpyrazine): 17%

Cc1cnccn1 [2-methylpyrazine]
LOAEL, oocyte pickup rate ([1]; as stated in the abstract): 10 picomolar
Efficacy, Oocyte Pickup Rate [1]: 43* %
LOAEL, Ciliary Beat Frequency ([2]; as stated in the abstract): 1 picomolar
Efficacy, Ciliary Beat Frequency [2]: 11* %
LOAEL, infundibular smooth muscle contraction [3]: 10 picomolar
Efficacy, Contraction Rate [3]: 61** %
Decrease of LOAEL in the smooth muscle contraction assay relative to pyrazine [3]: 100 fold

Cc1cnc(C)c(S)n1 [3,6-dimethylpyrazine-2-thiol]
Effect on prostate and seminal vesicle weights [6]: caused a decrease in prostate and seminal vesicle weights

c1cnccn1 [pyrazine]
LOAEL dose, oocyte pickup rate assay ([1]; LOAEL expressed in ppb for comparison with food levels): 4 ppb
LOAEL, oocyte pickup rate ([1]; as stated in the abstract): 10 picomolar
Efficacy, Oocyte Pickup Rate [1]: 29%
Inhibitory potency relative to pyridine, oocyte pickup rate [1, 9]: at least 1 million
LOAEL, Ciliary Beat Frequency ([2]; as stated in the abstract): 1 picomolar
Efficacy, Ciliary Beat Frequency [2]: 25%
Inhibitory potency relative to pyridine, ciliary beat frequency [2, 9]: at least 1 million
LOAEL, infundibular smooth muscle contraction [3]: 1 nM
LOAEL, Contraction Rate [3]: 10^-9 M
Efficacy, Contraction Rate [3]: 40%
Inhibitory potency relative to pyridine, infundibular smooth muscle contraction [3, 9]: at least 1 million
Effect on CAM and embryo growth [7]: inhibited both CAM and embryo growth at picomolar doses
